Measured values taken from ChEMBL document CHEMBL1240415, “Design, synthesis and antimicrobial activities of some new quinoline derivatives carrying 1,2,3-triazole moiety” (2010).
Converted amounts (≈) assume the structure as drawn.

Key:
Format in all cases: functional
Pseudomonas aeruginosa = experiment: Antibacterial activity against Pseudomonas aeruginosa ATCC 27853 after 3 to 4 days by serial plate dilution method; conditions: for MIC: Pseudomonas aeruginosa, ATCC 27853
Outline: (§1)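 Serial dilutions in Mueller-Hinton broth in tubes, pH adjusted to 5.0 with phosphate buffer. Inoculated with a standardized bacterial suspension and incubated 16–18 h at 37 °C. MIC is the lowest concentration with no visible growth, tested over 6.25–100 µg/mL. Zones come from an agar well diffusion assay: compounds in DMSO are added to wells in seeded agar, DMSO control, triplicate plates, 37 °C for 3–4 days, inhibition zone diameter in mm.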

[1] = system: Trichophyton mentagrophytes; experiment: Antifungal activity against recultured Trichophyton mentagrophytes after 3 to 4 days by serial plate dilution method; conditions: for MIC: Trichophyton mentagrophytes
Outline: (§2)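 Sabouraud agar made from peptone, glucose and agar in water, pH 5.7. Fungal spores suspended in normal saline and used to lawn the plates, which were dried 1 h at 37 °C. Wells punched and compounds added in DMSO, with a DMSO solvent control. Triplicate plates held at 37 °C for 3–4 days. Read-out is inhibition zone diameter.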

Candida albicans = experiment: Antifungal activity against Candida albicans after 3 to 4 days by serial plate dilution method; conditions: for MIC: Candida albicans; outline: as §2
Aspergillus flavus = experiment: Antifungal activity against Aspergillus flavus NCIM 524 after 3 to 4 days by serial plate dilution method; conditions: for MIC: Aspergillus flavus, NCIM 524; outline: as §2
Aspergillus fumigatus = experiment: Antifungal activity against Aspergillus fumigatus NCIM 902 after 3 to 4 days by serial plate dilution method; conditions: for MIC: Aspergillus fumigatus, NCIM 902; outline: as §2
Streptococcus pyogenes = experiment: Antibacterial activity against Streptococcus pyogenes after 3 to 4 days by serial plate dilution method; conditions: for MIC: Streptococcus pyogenes; outline: as §1
Talaromyces marneffei = experiment: Antifungal activity against recultured Penicillium marneffei after 3 to 4 days by serial plate dilution method; conditions: for MIC: Talaromyces marneffei; outline: as §2
Staphylococcus aureus = experiment: Antibacterial activity against Staphylococcus aureus ATTC 25923 after 3 to 4 days by serial plate dilution method; conditions: for MIC: Staphylococcus aureus, ATTC 25923; outline: as §1
Klebsiella pneumoniae = experiment: Antibacterial activity against recultured Klebsiella pneumoniae after 3 to 4 days by serial plate dilution method; conditions: for MIC: Klebsiella pneumoniae; outline: as §1
Escherichia coli = experiment: Antibacterial activity against Escherichia coli ATTC 25922 after 3 to 4 days by serial plate dilution method; conditions: for MIC: Escherichia coli, ATTC 25922; outline: as §1

Compound	diameter of the inhibition zone (DIZ) (Pseudomonas aeruginosa)	MIC (Pseudomonas aeruginosa)	diameter of the inhibition zone (DIZ) [1]	MIC [1]	diameter of the inhibition zone (DIZ) (Candida albicans)	MIC (Candida albicans)	diameter of the inhibition zone (DIZ) (Aspergillus flavus)	MIC (Aspergillus flavus)	diameter of the inhibition zone (DIZ) (Aspergillus fumigatus)	MIC (Aspergillus fumigatus)	diameter of the inhibition zone (DIZ) (Streptococcus pyogenes)	MIC (Streptococcus pyogenes)	diameter of the inhibition zone (DIZ) (Talaromyces marneffei)	MIC (Talaromyces marneffei)	diameter of the inhibition zone (DIZ) (Staphylococcus aureus)	MIC (Staphylococcus aureus)	diameter of the inhibition zone (DIZ) (Klebsiella pneumoniae)	MIC (Klebsiella pneumoniae)	diameter of the inhibition zone (DIZ) (Escherichia coli)	MIC (Escherichia coli)
COc1ccc2nc(C)cc(-n3cc(CN4CCN(c5ccc(C)cc5)CC4)nn3)c2c1	<10 mm	50 µg/mL (≈ 117 µM)	12 mm	12.5 µg/mL (≈ 29.2 µM)	12 mm	12.5 µg/mL (≈ 29.2 µM)	12 mm	12.5 µg/mL (≈ 29.2 µM)	10 mm	12.5 µg/mL (≈ 29.2 µM)	<10 mm	50 µg/mL (≈ 117 µM)	<10 mm	25 µg/mL (≈ 58.3 µM)	<10 mm	50 µg/mL (≈ 117 µM)	<10 mm	50 µg/mL (≈ 117 µM)	<10 mm	50 µg/mL (≈ 117 µM)
COc1ccc(N2CCN(Cc3cn(-c4cc(C)nc5ccc(OC)cc45)nn3)CC2)c(C)c1	10 mm	12.5 µg/mL (≈ 27.3 µM)	14 mm	6.25 µg/mL (≈ 13.6 µM)	10 mm	6.25 µg/mL (≈ 13.6 µM)	14 mm	6.25 µg/mL (≈ 13.6 µM)	16 mm	6.25 µg/mL (≈ 13.6 µM)	16 mm	6.25 µg/mL (≈ 13.6 µM)	14 mm	6.25 µg/mL (≈ 13.6 µM)	14 mm	12.5 µg/mL (≈ 27.3 µM)	16 mm	6.25 µg/mL (≈ 13.6 µM)	14 mm	12.5 µg/mL (≈ 27.3 µM)
COc1ccc2nc(C)cc(-n3cc(CN(C)CCN(C)C)nn3)c2c1	14 mm	6.25 µg/mL (≈ 17.6 µM)	14 mm	6.25 µg/mL (≈ 17.6 µM)	12 mm	6.25 µg/mL (≈ 17.6 µM)	16 mm	6.25 µg/mL (≈ 17.6 µM)	14 mm	6.25 µg/mL (≈ 17.6 µM)	16 mm	6.25 µg/mL (≈ 17.6 µM)	16 mm	6.25 µg/mL (≈ 17.6 µM)	14 mm	6.25 µg/mL (≈ 17.6 µM)	14 mm	6.25 µg/mL (≈ 17.6 µM)	14 mm	6.25 µg/mL (≈ 17.6 µM)
COc1ccc2nc(C)cc(-n3cc(CNCCCN(C)C)nn3)c2c1	12 mm	6.25 µg/mL (≈ 17.6 µM)	12 mm	6.25 µg/mL (≈ 17.6 µM)	14 mm	6.25 µg/mL (≈ 17.6 µM)	14 mm	6.25 µg/mL (≈ 17.6 µM)	16 mm	6.25 µg/mL (≈ 17.6 µM)	14 mm	6.25 µg/mL (≈ 17.6 µM)	14 mm	6.25 µg/mL (≈ 17.6 µM)	14 mm	6.25 µg/mL (≈ 17.6 µM)	12 mm	6.25 µg/mL (≈ 17.6 µM)	10 mm	6.25 µg/mL (≈ 17.6 µM)
COc1ccc2nc(C)cc(-n3cc(CNC4CCCCC4)nn3)c2c1	11 mm	12.5 µg/mL (≈ 35.6 µM)	<10 mm	25 µg/mL (≈ 71.1 µM)	11 mm	12.5 µg/mL (≈ 35.6 µM)	12 mm	12.5 µg/mL (≈ 35.6 µM)	<10 mm	25 µg/mL (≈ 71.1 µM)	12 mm	12.5 µg/mL (≈ 35.6 µM)	10 mm	12.5 µg/mL (≈ 35.6 µM)	<10 mm	25 µg/mL (≈ 71.1 µM)	10 mm	12.5 µg/mL (≈ 35.6 µM)	10 mm	12.5 µg/mL (≈ 35.6 µM)
COc1ccc2nc(C)cc(-n3cc(CN4CCOCC4)nn3)c2c1	14 mm	6.25 µg/mL (≈ 18.4 µM)	12 mm	6.25 µg/mL (≈ 18.4 µM)	14 mm	6.25 µg/mL (≈ 18.4 µM)	16 mm	6.25 µg/mL (≈ 18.4 µM)	18 mm	6.25 µg/mL (≈ 18.4 µM)	16 mm	6.25 µg/mL (≈ 18.4 µM)	12 mm	6.25 µg/mL (≈ 18.4 µM)	16 mm	6.25 µg/mL (≈ 18.4 µM)	14 mm	6.25 µg/mL (≈ 18.4 µM)	16 mm	6.25 µg/mL (≈ 18.4 µM)
COc1ccc2nc(C)cc(-n3cc(CN(C)C4CCCCC4)nn3)c2c1	<10 mm	50 µg/mL (≈ 137 µM)	<10 mm	50 µg/mL (≈ 137 µM)	<10 mm	50 µg/mL (≈ 137 µM)	<10 mm	50 µg/mL (≈ 137 µM)	<10 mm	50 µg/mL (≈ 137 µM)	<10 mm	50 µg/mL (≈ 137 µM)	<10 mm	50 µg/mL (≈ 137 µM)	<10 mm	50 µg/mL (≈ 137 µM)	<10 mm	50 µg/mL (≈ 137 µM)	<10 mm	50 µg/mL (≈ 137 µM)
COc1ccc2nc(C)cc(-n3cc(CN4CCN(c5ccccc5)CC4)nn3)c2c1	12 mm	12.5 µg/mL (≈ 30.2 µM)	16 mm	6.25 µg/mL (≈ 15.1 µM)	12 mm	6.25 µg/mL (≈ 15.1 µM)	14 mm	6.25 µg/mL (≈ 15.1 µM)	16 mm	6.25 µg/mL (≈ 15.1 µM)	10 mm	12.5 µg/mL (≈ 30.2 µM)	16 mm	6.25 µg/mL (≈ 15.1 µM)	10 mm	6.25 µg/mL (≈ 15.1 µM)	12 mm	12.5 µg/mL (≈ 30.2 µM)	12 mm	12.5 µg/mL (≈ 30.2 µM)
COc1ccc2nc(C)cc(-n3cc(CN4CCC(N5CCOCC5)CC4)nn3)c2c1	10 mm	12.5 µg/mL (≈ 29.6 µM)	<10 mm	50 µg/mL (≈ 118 µM)	<10 mm	50 µg/mL (≈ 118 µM)	11 mm	12.5 µg/mL (≈ 29.6 µM)	<10 mm	50 µg/mL (≈ 118 µM)	12 mm	12.5 µg/mL (≈ 29.6 µM)	<10 mm	50 µg/mL (≈ 118 µM)	10 mm	12.5 µg/mL (≈ 29.6 µM)	11 mm	12.5 µg/mL (≈ 29.6 µM)	11 mm	12.5 µg/mL (≈ 29.6 µM)
COc1ccc2nc(C)cc(-n3cc(CN4CCN(C(C)C)CC4)nn3)c2c1	14 mm	6.25 µg/mL (≈ 16.4 µM)	16 mm	6.25 µg/mL (≈ 16.4 µM)	14 mm	6.25 µg/mL (≈ 16.4 µM)	16 mm	6.25 µg/mL (≈ 16.4 µM)	18 mm	6.25 µg/mL (≈ 16.4 µM)	16 mm	6.25 µg/mL (≈ 16.4 µM)	14 mm	6.25 µg/mL (≈ 16.4 µM)	18 mm	6.25 µg/mL (≈ 16.4 µM)	16 mm	6.25 µg/mL (≈ 16.4 µM)	20 mm	6.25 µg/mL (≈ 16.4 µM)
CCC(C)NCc1cn(-c2cc(C)nc3ccc(OC)cc23)nn1 (configuration not stated)	10 mm	12.5 µg/mL (≈ 38.4 µM)	<10 mm	25 µg/mL (≈ 76.8 µM)	11 mm	12.5 µg/mL (≈ 38.4 µM)	11 mm	12.5 µg/mL (≈ 38.4 µM)	<10 mm	25 µg/mL (≈ 76.8 µM)	12 mm	12.5 µg/mL (≈ 38.4 µM)	10 mm	12.5 µg/mL (≈ 38.4 µM)	10 mm	12.5 µg/mL (≈ 38.4 µM)	11 mm	12.5 µg/mL (≈ 38.4 µM)	14 mm	6.25 µg/mL (≈ 19.2 µM)
Cc1cc(C2CCCCC2)n(O)c(=O)c1.NCCO [CICLOPIROX OLAMINE]	–	–	27 mm	3.12 µg/mL	20 mm	6.25 µg/mL	25 mm	3.12 µg/mL	25 mm	6.25 µg/mL	–	–	20 mm	6.25 µg/mL	–	–	–	–	–	–
O=C(O)c1cn(C2CC2)c2cc(N3CCNCC3)c(F)cc2c1=O [CIPROFLOXACIN]	16 mm	–	–	–	–	–	–	–	–	–	25 mm	6.25 µg/mL (≈ 18.9 µM)	–	–	22 mm	–	23 mm	6.25 µg/mL (≈ 18.9 µM)	30 mm	–
